Assay results published in PMC7116464 (Biochemical pharmacology, 2019).

How the values were obtained:
[1] = test system: Leishmania tarentolae promastigotes (LtP); assay: Viability assay of LtP; format: cell-based; details: calculated from IC50, J774/IC50, LtP
[2] = test system: J774 macrophages; assay: Viability assay of J774 cells; format: cell-based, murine; details: Mus musculus, J774, read-out: IC50 J774
Method in brief: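 J774A.1 macrophages seeded at 1 × 10^5/mL in DMEM/10% FCS and allowed to attach for 24 h (37 °C, 5% CO2). Wells washed with PBS and refilled with medium. Compounds added from 25 or 200 µM in five 1:5 serial dilutions, triplicate. After 24 h, 20 µM resazurin (final) added for 4 h; fluorescence read at ex 560/em 590 nm.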

[3] = test system: Leishmania tarentolae promastigotes (LtP); format: cell-based; details: for influence on the antileishmanial action (IC50) of Asc and Art: PIH 100 µM, SnMP 50 µM, CrMP 50 µM, NAC 2 mM, LtP in YEM/PBS with 6 µM hemin; for IC50: Leishmania tarentolae, read-out: IC50 in the absence of additional inhibitors
[4] = test system: HO-like activity in LtP homogenates; assay: Heme oxygenase-like activity; format: biochemical, Leishmania tarentolae
[5] = test system: hemin degradation in LtP homogenates and SGF/MCF fractions; assay: Hemin degradation in LtP homogenates and SGF/MCF subfractions by HPLC; format: biochemical, Leishmania tarentolae; details: 40 µM ZnPP, 7 µM hemin, 0, 2 or 4 h at 26 °C
Method in brief: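 LtP homogenates from hypo-osmotic lysis and freeze–thaw (37 mg protein/mL), or pooled SGF/MCF pellets from differential centrifugation (3.7 mg protein/mL). Samples diluted in phosphate buffer pH 7.4 with 7 µM hemin plus 1.1 mM NADPH or 40 µM ZnPP; 0, 2 or 4 h at 26 °C. Hemin followed by HPLC-UV, normalised to 0 h; mean ± SD, n = 3.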

[6] = test system: Leishmania tarentolae promastigotes (LtP); assay: Metal; format: cell-based; details: 0 - 3 days; for iron content in LtP: 10 µM SnMP or 1 µM ZnPP, ICP-OES
Method in brief: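 Promastigotes (3.6 × 10^7/mL at day 0, OD600 0.3) grown in medium alone, with 10 µM SnMP or with 1 µM ZnPP for 0–3 days at 27 °C. After acid digestion (final 2 h at 75 °C), Fe measured by ICP-OES against 0.01–10 ppm standards. Sn measured by ICP-MS (120Sn, 0.1–100 ppb standards, isotope-corrected) after further 3-fold dilution. Results given as amol/cell.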

[7] = test system: labile iron pool (LIP) in LtP; assay: Low temperature EPR spectroscopy of the labile iron pool in LtP; format: cell-based, Leishmania tarentolae; details: 1 mM EP, 1 h at 26 °C, EPR at 77 K
[8] = test system: splenic parasite burden; details: Art orally 25 mg/kg body weight vs SAG 20 mg/kg body weight; cited from earlier work
[9] = SnMP or CrMP 38 µM, 77 µM, hemin 6.67 µM, NADPH 1 mM, RLS, 27 °C, 30 min

Molecule | IC50, J774/IC50, LtP (selectivity index) [1] | IC50 [2] | influence on the antileishmanial action (IC50) of Asc and Art [3] | further results
N=C(N)c1ccc(OCCCCCOc2ccc(C(=N)N)cc2)cc1 [Pen, pentamidine isethionate] | 15 | 12.3 ± 3.96 µM | – | –
C[C@H]1[C@H](OC(=O)CCC(=O)O)O[C@@H]2O[C@@]3(C)CC[C@H]4[C@H](C)CC[C@@H]1[C@@]24OO3 [Arsu, artesunate] | 9 | 16.9 ± 5.2 µM | – | –
chromium mesoporphyrin [CrMP] | – | – | inhibited the antileishmanial activity of Art stronger than that of Asc | HO-like activity (bilirubin formation) [4, 9]: inhibit this HO-like activity
C=CC1=C(C)c2cc3[n-]c(cc4nc(cc5[n-]c(cc1n2)c(C)c5C=C)C(C)=C4CCC(=O)O)c(CCC(=O)O)c3C.[Zn+2] [ZnPP, zinc protoporphyrin] | – | – | – | hemin degradation [5]: strongly inhibited; iron content in LtP [6]: small decline but no total inhibition of iron import into LtP
C[C@@H]1CC[C@H]2[C@@H](C)C(=O)O[C@@H]3O[C@@]4(C)CC[C@@H]1[C@]32OO4 [Art, artemisinin] | – | 192 ± 41.1 µM | – | IC50 [3]: 2.96 ± 0.71 µM; HO-like activity (bilirubin formation) ([4]; Art 500 µM in the presence of catalase 2520 U/mL): inhibited the HO-like activity in LtP homogenates; influence on the redox state of the LIP (apparent Fe3+) [7]: influences the redox state of the LIP in LtP to a much lesser extent than Asc; splenic parasite burden [8]: reduce the splenic parasite burden slightly more than sodium antimony gluconate (SAG)
C[C@@H]1CC[C@H]2[C@@H](C)C(=O)O[C@@H]3O[C@@]4(C)CC[C@@H]1[C@]32O4 [DeoxyArt, deoxyartemisinin] | 1 | > 200 µM | – | –
C[C@H]1[C@@H](O)O[C@@H]2O[C@@]3(C)CC[C@H]4[C@H](C)CC[C@@H]1[C@@]24OO3 [DHA, dihydroartemisinin] | 20 | 14.8 ± 6.49 µM | – | –
Cc1ncc(CO)c(/C=N/NC(=O)c2ccncc2)c1O [PIH, Pyridoxal isonicotinoyl hydrazone] | – | – | non-selectively inhibited the action of both Asc and Art in a similar fashion | –
Tin mesoporphyrin [SnMP] | – | – | inhibited the antileishmanial activity of Art stronger than that of Asc | HO-like activity (bilirubin formation) [4, 9]: inhibit this HO-like activity; iron content in LtP [6]: almost identical over several days; Sn accumulation in LtP ([6]; 10 µM SnMP, ICP-MS): taken up into LtP
CC(C)C12C=CC(C)(CC1)OO2 (centres unmarked) [Asc, Ascaridole] | 7 | 202 ± 38.2 µM | – | IC50 [3]: 28.3 ± 6.7 µM
CC(=O)N[C@@H](CS)C(=O)O [NAC, N-acetylcysteine] | – | – | inhibited the action of Asc and even stronger that of Art | –
